Here are results for eleven molecules from ChEMBL document CHEMBL2434954, “Novel 6β-acylaminomorphinans with analgesic activity” (Eur J Med Chem, 2013).

Calls of active or inactive are those of the source.

In general, ED50 refers to the dose at which the effect has come halfway, by size or by number of responders. As usually defined, the Ki is a measure of affinity in units of concentration, obtained from inhibition or displacement. For orientation: EC50 means the midpoint of the concentration-response curve. Lower therefore signals a more potent agent.

For series [1], the species on record is Mus musculus. The series can be described thus: Selectivity ratio of Ki for mouse cloned kappa opioid receptor to Ki for mouse cloned mu opioid receptor.
The test system of series [2] is Mus musculus. Kind of series: Analgesic activity in sc dosed CD1 mouse assessed as increase in pain threshold by tail flick method. The series is classed as functional. In a few lines:
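Male CD-1 mice (25-35 g), radiant heat tail-flick. Baseline 2.0-3.0 s, mean of two trials. Cumulative s.c. dosing, tested 30 min after dose, groups n=10, two independent assays. Analgesia defined quantally as doubling or more of baseline latency.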
In general terms: Hot-plate and tail-flick tests time the reaction to a heat stimulus.

Series [3] addresses T1, Delta-type opioid receptor (Mus musculus, UniProt P32300). The series can be described thus: Displacement of [125I]-BNtxA from mouse cloned delta opioid receptor expressed in CHO cells after 90 mins. The class given is cell-based. In a few lines:
(§1)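 CHO membranes stably expressing cloned mouse MOR-1, DOR-1 or KOR-1 (30-40 μg/mL protein), competition against 0.1 nM 125I-BNtxA. Incubation 90 min at 25°C in 50 mM potassium phosphate pH 7.4, with 5 mM MgSO4 for MOR-1 only. Nonspecific binding with 8 μM levallorphan. Ki from IC50. Mean ± SEM, at least three replicates.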
A general note: Loss of bound radioactivity is the signal in a displacement assay; it reports binding, not function.

The target in series [4] is T2, Kappa-type opioid receptor (Mus musculus, UniProt P33534). The series can be described thus: Displacement of [125I]-BNtxA from mouse cloned kappa opioid receptor expressed in CHO cells after 90 mins. The class given is cell-based. In a few lines:
as §1

Series [5] addresses T3, Mu-type opioid receptor (Mus musculus, UniProt P42866). The series can be described thus: Displacement of [125I]-BNtxA from mouse cloned mu opioid receptor expressed in CHO cells after 90 mins. The series is classed as cell-based. In a few lines:
as §1

For series [6], the system named is Mus musculus. The series can be described thus: Toxicity in CD1 mouse assessed as respiratory depression at 24 mg/kg, sc measured after 15 to 35 mins. The series is classed as organism-based. On the set-up: dose 24 mg/kg, route subcutaneous. The note with it: in vivo. Summed up:
(§2)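 Awake, freely moving adult male CD1 mice, pulse oximeter breath rate after 30 min habituation. 5-s average breath rate every 5 min. Baseline over 25 min before s.c. injection, then recorded from 15 min post-injection for 35 min. Groups n=3, saline control. Values given as percent of baseline.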

For series [7], the species on record is Mus musculus. The series can be described thus: Selectivity ratio of EC50 for mouse cloned delta opioid receptor to EC50 for mouse cloned mu opioid receptor by [35S]GTPgammaS binding assay. The series is classed as functional. In general terms: GTPγS is a poorly hydrolysed GTP analogue; its binding reports G protein activation.
For series [8], the species on record is Mus musculus. Kind of series: Selectivity ratio of EC50 for mouse cloned kappa opioid receptor to EC50 for mouse cloned mu opioid receptor by [35S]GTPgammaS binding assay. The class given is functional.
The target in series [9] is Mu-type opioid receptor (Mus musculus) (UniProt P42866). The series can be described thus: Agonist activity at mouse cloned mu opioid receptor expressed in CHO cells after 60 mins by [35S]GTPgammaS binding assay relative to DAMGO. The series is classed as functional, cell-based. Summed up: (§3)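 Membranes from transfected cells incubated with agonist 60 min at 30°C in 50 mM Tris-HCl pH 7.4, 3 mM MgCl2, 0.2 mM EGTA, 10 mM NaCl, with 0.05 nM [35S]GTPγS and GDP. Filtration on glass-fibre filters, scintillation counting. Basal binding with GDP and no drug. […] Mean ± SEM, three assays in triplicate.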
Sequence of Mu-type opioid receptor (Mus musculus) (P42866 whole entry): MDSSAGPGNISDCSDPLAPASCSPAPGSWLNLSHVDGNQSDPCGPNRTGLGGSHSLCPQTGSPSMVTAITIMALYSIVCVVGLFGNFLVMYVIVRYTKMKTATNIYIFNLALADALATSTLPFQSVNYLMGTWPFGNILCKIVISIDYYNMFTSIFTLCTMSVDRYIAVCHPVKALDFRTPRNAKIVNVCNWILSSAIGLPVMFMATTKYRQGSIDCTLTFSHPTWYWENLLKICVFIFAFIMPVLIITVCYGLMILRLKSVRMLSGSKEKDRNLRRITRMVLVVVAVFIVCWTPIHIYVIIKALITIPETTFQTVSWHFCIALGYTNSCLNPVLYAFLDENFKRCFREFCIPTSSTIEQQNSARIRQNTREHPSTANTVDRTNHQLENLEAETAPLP

Series [10] has as its target Delta-type opioid receptor (Mus musculus) (UniProt P32300). The series can be described thus: Agonist activity at mouse cloned delta opioid receptor expressed in CHO cells after 60 mins by [35S]GTPgammaS binding assay relative to DPDPE. The class given is functional, cell-based. Summed up:
as §3

Series [11] deals with Kappa-type opioid receptor (Mus musculus) (UniProt P33534). Kind of series: Agonist activity at mouse cloned kappa opioid receptor expressed in CHO cells at 100 nM after 60 mins by [35S]GTPgammaS binding assay relative to U50488H. The class given is functional, cell-based. Summed up: as §3
Sequence of Kappa-type opioid receptor (Mus musculus) (P33534 whole entry): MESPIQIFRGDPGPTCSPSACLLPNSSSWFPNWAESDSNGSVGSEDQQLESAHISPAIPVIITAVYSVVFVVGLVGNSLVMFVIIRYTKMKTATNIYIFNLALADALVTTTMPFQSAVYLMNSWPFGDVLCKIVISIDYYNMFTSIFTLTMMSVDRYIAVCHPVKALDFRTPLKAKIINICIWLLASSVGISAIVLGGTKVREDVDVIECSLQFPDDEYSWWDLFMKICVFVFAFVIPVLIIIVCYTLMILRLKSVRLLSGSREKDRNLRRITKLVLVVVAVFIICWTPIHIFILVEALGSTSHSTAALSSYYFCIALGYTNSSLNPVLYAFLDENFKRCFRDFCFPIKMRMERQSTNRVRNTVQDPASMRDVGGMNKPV
The target in series [12] is T1, Delta-type opioid receptor. The series can be described thus: Agonist activity at mouse cloned delta opioid receptor expressed in CHO cells after 60 mins by [35S]GTPgammaS binding assay. The series is classed as functional, cell-based. In a few lines:
(§4)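 Membranes from transfected cells incubated with agonist 60 min at 30°C in 50 mM Tris-HCl pH 7.4, 3 mM MgCl2, 0.2 mM EGTA, 10 mM NaCl, with 0.05 nM [35S]GTPγS and GDP. Filtration on glass-fibre filters, scintillation counting. Basal binding with GDP and no drug. Mean ± SEM, three assays in triplicate.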

The target in series [13] is T2, Kappa-type opioid receptor. Kind of series: Agonist activity at mouse cloned kappa opioid receptor expressed in CHO cells after 60 mins by [35S]GTPgammaS binding assay. The class given is functional, cell-based. In a few lines:
as §3

Series [14] has as its target T3, Mu-type opioid receptor. The series can be described thus: Agonist activity at mouse cloned mu opioid receptor expressed in CHO cells after 60 mins by [35S]GTPgammaS binding assay. The series is classed as functional, cell-based. Summed up:
as §4

In series [15] the test system is Mus musculus. The series can be described thus: Analgesic activity in sc dosed CD1 mouse assessed as increase in pain threshold by tail flick method in presence of kappa opioid receptor antagonist norBNI. The class given is functional, organism-based. In a few lines: (§5)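 Tail-flick test in CD1 mice (n=6 per group) given agonist 5 mg/kg s.c. alone or with antagonist s.c.: norBNI 10 mg/kg or β-FNA 40 mg/kg 24 h before, NTI 20 mg/kg 15 min before. Latency read 30 min after agonist. Two independent replications; ANOVA with Bonferroni test (p < 0.05).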

The test system of series [16] is Mus musculus. Kind of series: Analgesic activity in sc dosed CD1 mouse assessed as increase in pain threshold by tail flick method in presence of delta opioid receptor antagonist […]. The series is classed as functional, organism-based. In a few lines:
as §5

For series [17], the system named is Mus musculus. The series can be described thus: Analgesic activity in sc dosed CD1 mouse assessed as increase in pain threshold by tail flick method in presence of mu opioid receptor antagonist beta-FNA. The class given is functional, organism-based. In a few lines:
as §5

The species entered for series [18] is Mus musculus. The series can be described thus: Selectivity ratio of Ki for mouse cloned delta opioid receptor to Ki for mouse cloned mu opioid receptor.
Series [19] concerns Mus musculus. The series can be described thus: Toxicity in CD1 mouse assessed as respiratory depression at 20 mg/kg, sc measured after 15 to 35 mins. The class given is organism-based. On the set-up: dose 20 mg/kg, route subcutaneous. The note with it: in vivo. Summed up:
as §2

T2 sequence (P33534 whole entry): as above
T3 sequence (P42866 whole entry): as the sequence (P42866 whole entry) above
T1 sequence (P32300 whole entry): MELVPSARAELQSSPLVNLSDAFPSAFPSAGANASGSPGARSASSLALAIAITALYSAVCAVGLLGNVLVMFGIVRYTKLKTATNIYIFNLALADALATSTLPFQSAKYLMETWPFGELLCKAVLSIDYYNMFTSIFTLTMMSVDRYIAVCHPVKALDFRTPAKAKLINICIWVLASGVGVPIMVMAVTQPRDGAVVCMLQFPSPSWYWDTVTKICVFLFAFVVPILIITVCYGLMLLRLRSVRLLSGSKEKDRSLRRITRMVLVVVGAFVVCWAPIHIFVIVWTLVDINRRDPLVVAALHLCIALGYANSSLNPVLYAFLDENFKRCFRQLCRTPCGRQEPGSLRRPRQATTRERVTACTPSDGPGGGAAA
Sequence of Delta-type opioid receptor (Mus musculus) (P32300 whole entry): as above

Turning to `CN1CC[C@]23c4c5ccc(O)c4O[C@H]2[C@H](NC(=O)/C=C/c2ccc(C(F)(F)F)cc2)C=C[C@H]3[C@H]1C5`, in series [1], the Ratio Ki turned out to be 55.4. Moreover, in [2], the median effective dose (ED50) was above 10 mg/kg. The figures for the Ki in [3], in series [4] and in series [5] were 14.5 nM, 10.5 nM and 0.19 nM, respectively.

Turning to `CN1CC[C@]23c4c5ccc(O)c4O[C@H]2[C@H](NC(=O)/C=C/c2cccc([N+](=O)[O-])c2)C=C[C@H]3[C@H]1C5`, the median effective dose (ED50) in series [2] was above 10 mg/kg. Also, the inhibitory constant (Ki) in series [3] was determined as 5.15 nM; in series [4] it was 0.81 nM; in series [5], 0.12 nM.

As for `COc1ccc(/C=C/C(=O)N[C@@H]2C=C[C@H]3[C@H]4Cc5ccc(O)c6c5[C@@]3(CCN4C)[C@H]2O6)cc1`, in series [2], the 50% effective dose (ED50) is above 10 mg/kg. Further, the inhibition constant Ki in series [3] came to 15.3 nM; in [4], 5.43 nM; in series [5], 0.74 nM.

As to `COc1ccc2c3c1O[C@H]1[C@H](NC(=O)/C=C/c4ccc(Cl)cc4)C=C[C@H]4[C@@H](C2)N(C)CC[C@@]341`, the ED50 in [2] is above 10 mg/kg. Moreover, the figures for the Ki in series [3], in [4] and in [5] were above 100 nM, above 100 nM and 3.81 nM, respectively.

Consider `CN1CC[C@]23c4c5ccc(O)c4O[C@H]2[C@H](NC(=O)/C=C/c2ccccc2)C=C[C@H]3[C@H]1C5`, for which the Activity result in series [6] is listed as “Non-toxic”. Further, the Ratio EC50 in [7] worked out at 4; in series [8], 25. Also, the Efficacy in series [9] came to 95.3%; in series [10], 102%; in series [11], 106%. Also, the EC50 is 9.1 nM in [12], 36.5 nM in series [13] and 1.38 nM in series [14]. Further, in [15], the result was Active. The result in series [16] and in series [17] was inactive. The Ratio Ki in series [18] amounted to 103. Also, in [2], the ED50 stood at 3.13 mg/kg. Further, the Ki in series [3] came out at 10.3 nM; in [4] it was 2.9 nM; in [5], 0.1 nM.

For the molecule `COc1ccc2c3c1O[C@H]1[C@H](NC(=O)/C=C/c4ccccc4)C=C[C@H]4[C@@H](C2)N(C)CC[C@@]341`, the ED50 in [2] was above 10 mg/kg. Moreover, the Ki in series [3] was above 100 nM; in series [4] it was above 100 nM; in series [5], 4.73 nM.

As to `COc1ccc(/C=C/C(=O)N[C@@H]2C=C[C@H]3[C@H]4Cc5ccc(OC)c6c5[C@@]3(CCN4C)[C@H]2O6)cc1`, the ED50 in [2] is above 10 mg/kg. Besides, the inhibitory constant (Ki) in series [3] is above 100 nM; in [4], above 100 nM; in [5] it was 25.2 nM.

Turning to `CN1CC[C@]23c4c5ccc(O)c4O[C@H]2[C@H](NC(=O)/C=C/c2ccc(Cl)cc2)C=C[C@H]3[C@H]1C5`, the ED50 in series [2] is above 10 mg/kg. The Ki in series [3] is 9.38 nM; in series [4], 1.97 nM; in series [5], 0.15 nM.

As to `COc1ccc2c3c1O[C@H]1[C@H](NC(=O)/C=C/c4cccc([N+](=O)[O-])c4)C=C[C@H]4[C@@H](C2)N(C)CC[C@@]341`, the median effective dose (ED50) in [2] is above 10 mg/kg. In addition, the Ki in series [3] is above 100 nM; in [4] it was above 100 nM; in [5] it was 3.74 nM.

As to `CN1CC[C@]23c4c5ccc(O)c4O[C@H]2[C@@H](O)C=C[C@H]3[C@H]1C5` [MORPHINE], in [19], the Activity entry was “Toxic”. In [2], the ED50 stood at 4.96 mg/kg.

On to `COc1ccc2c3c1O[C@H]1[C@H](NC(=O)/C=C/c4ccc(C(F)(F)F)cc4)C=C[C@H]4[C@@H](C2)N(C)CC[C@@]341`, for which the ED50 in series [2] is above 10 mg/kg. Besides, the inhibition constant (Ki) in series [3] was above 100 nM; in [4], above 100 nM; in [5] it was 5.44 nM.
